# Values without a mark were called inactive.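 How the source made its calls, unless noted: active means viability at or below 30% in both replicate assays; inconclusive means viability at or below 30% in just one of the two assays; inactive means the rest.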
# Experiment: SK-BR-3 cell growth inhibitors, pilot screen, 24 h, human (AID 572;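 active means viability at or below 10% of carrier control in both of two separate runs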;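 further: compound exposure lasted between 18 and 24 h rather than exactly 24 h; 100% = carrier-treated control wells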)
# Conditions: SK-BR-3 viability, CellTiter-Glo luminescence, at 10 µM, stronger effect = lower value
row,SMILES,viability [%]
1,COC(=O)c1ccccc1NC(=O)c1ccc(-c2ccccc2F)o1,89
2,C=C(CC)C(=O)c1ccc(OCC(=O)O)c(Cl)c1Cl,86
3,O=C(NC1CC1)c1cccc(Nc2ccc(-c3ccc4c(c3)OCCO4)nn2)c1,76
4,COc1ccc(Cl)c(N2CCN(CCCNC(=O)Nc3ccc(C)cc3)CC2)c1,98
5,COc1ccc(Cl)cc1N1CCN(CCNC(=O)Nc2ccccc2C)CC1,85
6,COc1cc2nc(N3CCN(C(=O)C4COc5ccccc5O4)CC3)nc(N)c2cc1OC (centres undefined),59
7,C[C@]12CC[C@@H]3c4ccc(OC(=O)c5ccccc5)cc4CC[C@H]3[C@@H]1CC[C@@H]2O,78
8,COc1ccccc1N1CCN(Cc2nc(N)nc(Nc3ccc(C)c(Cl)c3)n2)CC1,104
9,COc1cccc(-c2cc(C(=O)Nc3cc(C)n(Cc4ccc(Cl)cc4)n3)no2)c1,57.5
10,CC(=O)C(Sc1ncnc2c1nnn2-c1ccc(F)cc1)C(=O)N(C)C (centres undefined),136
11,Cc1cc(-n2c(C)cc(C(=O)CSc3nnnn3-c3ccc(Cl)cc3)c2C)no1,81.5
12,O=S(=O)(c1ccc(Oc2ccc(-c3nnco3)cc2)nc1)N1CCC(Cc2ccccc2)CC1,109
13,COc1cccc(CN2C(=O)C3(C(C#N)=C(N)OC4=C3C(=O)CCC4)c3ccccc32)c1 (centres undefined),104
14,COC(=O)Nc1nc2ccc(Sc3ccccc3)cc2[nH]1,90

# Experiment: HUVEC growth inhibition – cell-based, human, primary screen (AID 575);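 further: 100% = median of untreated cell wells with 0.1% DMSO on each plate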
# Conditions: HUVEC proliferation, CellTiter-Glo luminescence, 72 h; at 10 µM; stronger effect = lower value
# Method in brief: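 Assay system: primary human umbilical vein endothelial cells / Buffer or medium: endothelial basal medium with 2% FBS plus growth supplements / Compound dosing: one dose, 10 µM final, 0.1% DMSO / Timing: 72 h treatment at 37 °C / Signal: CTG luminescence / Benchmarks: 32 DMSO-only cell-control wells (high), 32 MePR drug-control wells (low) per plate / Plate: collagen-coated 384-well format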
row,SMILES,viability [%]
1,O=C(CNC(=O)c1cccs1)NCCN1CCN(c2ccccc2F)CC1,101
2,Cc1ccc(Cn2ccc(NC(=O)c3noc4c3CCCC4)n2)cc1,101
3,COc1cc(NC(=O)c2cc(-n3cnnc3)ccc2Cl)cc(OC)c1,93.6
4,O=C(CN1C(=O)CCS(=O)(=O)c2ccccc21)NCc1ccc(F)cc1,85
5,Cc1c(O)c(CN2CCCC(C)C2)cc2c3c(c(=O)oc12)CCC3 (centres undefined),93.3
6,CC1(C)NC(=O)N(CC(O)CN2CCCCC2)C1=O (centres undefined),105
7,CCCOc1ccc(N2C(=O)CC(NCCCN3CCC(C(N)=O)CC3)C2=O)cc1 (centres undefined),121
8,Cc1ccc(Nc2nnns2)cc1C,84.6
9,COc1ccc(S(=O)(=O)N2CCC(C(=O)NCc3ccco3)CC2)cc1,93.8
10,Cc1cccc(OCC(=O)Nc2ccccc2N2CCN(C(=O)C(C)C)CC2)c1C,88.3
11,CNCCCC12CCC(c3ccccc31)c1ccccc12,77.4
12,Cc1ccccc1C(=O)N1CCC(C(=O)Nc2ccc(S(=O)(=O)N3CCCC3)cc2)CC1,97.1
13,CC(=O)c1cc(-c2ccccc2)n(CC(=O)N2CCN(C3CCCC3)CC2)c1C,98.7
14,CCOc1ccccc1N1C(=O)CC(Sc2ncccc2C(=O)O)C1=O (centres undefined),97
15,Clc1ccccc1-c1nnc2sc(-c3ccccn3)nn12,93.8
16,C=CCn1c(Cc2csc(N)n2)nnc1SCC(=O)OCC,103
17,CC(=O)Nc1ccc(S(=O)(=O)N2CCN(Cc3ccncc3)CC2)cc1,90.7
18,CCN(c1ccccc1)S(=O)(=O)c1ccc(F)cc1C,86.5
19,CC(=O)Nc1cccc(NC(=O)CSc2nnnn2C)c1,115
20,Cc1ccccc1NS(=O)(=O)c1ccc(NC(=O)c2ccco2)cc1,90
21,c1ccc(OCCOc2ncnc3sccc23)cc1,100
22,CNCCCN1c2ccccc2CCc2ccccc21,82.1
23,CC(C)c1ccc(-c2nc(N3CCOCC3)[nH]c(=O)c2C#N)cc1,79.3
24,COc1ccc2oc(C)c(C(=O)Cn3ccnc3)c2c1,92.8
25,O=C(CCN1CCOCC1)Nc1ccc2c(c1)CCC2,79.7
